Screening data (PubChem BioAssay)
PGC1a Ac signal = raises PGC1a acetylation signal in U2OS cells; activation, % at 15.6 µM; AID 651723; U2OS PGC1a acetylation AlphaScreen, overnight; actives 0.21% (n = 350,000);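 active = every replicate reaching activation of at least 50%, whatever the mean replicate activation; inconclusive = replicates that disagree or another doubt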;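 note: hits raise the AlphaScreen acetylation signal above neutral controls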
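System: flag-PGC1a/GCN5 U2OS cells / Input: 7000 cells/well / Compound: single test concentration per compound / Incubation: overnight compound treatment, 37 °C / Technique: AlphaScreen on lysates with anti-acetyl-lysine antibody, acceptor and donor beads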
Hep G6PC suppr = hepatocyte G6PC expression change via PGC-1a acetylation activation; primary mouse hepatocytes, G6PC mRNA qPCR, forskolin; shares compounds with PGC1a Ac signal; G6PC suppression (normalized activity, % of positive control; higher = more suppression), % at 26 µM; 240 tested, under 10 active;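 active = dose curves showing G6PC suppression whose half-maximal dose is at most twice the top valid dose; inconclusive = flat curves with moderate negative activity, or unreliable fits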;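 note: G6PC expression relative to GAPDH housekeeping gene as delta delta Ct; 0% = median of neutral control wells and 100% = median of positive control wells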
Hep PCK1 suppr = hepatocyte PCK1 expression change via PGC-1a acetylation activation; PCK1 expression decrease, unspecified at 26 µM; 230 tested, under 10 active; primary mouse hepatocytes, PCK1 mRNA qPCR, forskolin-stimulated; shares compounds with PGC1a Ac signal; AID 743465;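 active = compounds lowering PCK1 expression whose fitted half-maximal concentration is at most twice the top tested dose; inconclusive = flat fit with moderate opposite-direction effect, or poor fit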;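 note: values are delta delta Ct of PCK1 relative to GAPDH; higher delta delta Ct means lower PCK1 expression so positive values indicate hits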
Hep PGC-1a down = hepatocyte PGC-1a expression change via PGC-1a acetylation activation | max activity (PGC-1a expression decrease), % | primary mouse hepatocytes, PGC-1a mRNA qPCR, forskolin; top dose 26 µM | shares compounds with PGC1a Ac signal | AID 743467 | 240 tested, under 10 active;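 active = compound lowering PGC-1a expression with fitted half-maximal concentration at most twice its top tested dose; inconclusive = flat curve with moderate opposite-direction effect, or poor fit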;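 note: 0% = neutral control wells median and 100% = positive control wells median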
Active calls of the source: *; i = inactive; u = inconclusive; x = no result shown; [ ] = another dose, or the depositor's remark. Only a sample is shown.

SMILES | PGC1a Ac signal | Hep G6PC suppr | Hep PCK1 suppr | Hep PGC-1a down
O=C(N/N=C/c1cccc([N+](=O)[O-])c1)C1COc2ccccc2O1 (stereo not drawn) | 188* | x | x | x
C=CCOC(=O)C1=C(C)NC(SCC)=C(C#N)C1c1ccc(Cl)cc1 (stereo not drawn) | -45 | x | x | x
CCOc1ccccc1CNC(=O)c1cc2oc3ccccc3c2n1C | 88* | x | x | x
COc1ccc(N(C(=O)CCl)C(C(=O)NCCc2ccccc2)c2cccs2)cc1 (stereo not drawn) | -61 | x | x | x
Cc1cc(C2=NNC(=NCCc3ccccc3)SC2)c(C)n1-c1c(C)n(C)n(-c2ccccc2)c1=O | -63 | x | x | x
CC[C@H](C)[C@H](NC(=O)c1ccc(Cl)cc1)C(=O)OCC(=O)c1ccc2c(c1)NC(=O)CO2 | -40 | x | x | x
Cc1cc(N)c2cc(NC(=O)/C=C/c3ccccc3Cl)ccc2n1 | -80 | x | x | x
Cc1cc(C)c2c(-n3cccc3)c(C(=O)NNS(=O)(=O)c3ccccc3)sc2n1 | 173* | x | x | u
CC1(C)CCCN(C(=O)N2c3ccccc3Sc3ccccc32)C1 | u | -23 | 14 | 82
Cc1cc(-c2ccc(Cl)cc2)n2ncnc2n1 | -48 | x | x | x
CCc1ccc(C(=O)CN(C#N)c2nc(C)cc(C)n2)cc1 | -49 | x | x | x
O=C(c1ccc(Cl)cc1)C(Cn1cncn1)C(Sc1ccccc1)c1ccccc1 (stereo not drawn) | -61 | x | x | x
COc1ccc(NC(=O)c2ccc3c(c2)OCO3)cc1Cl | -42 | x | x | x
CCn1nc(C)c(CN2CCc3c([nH]c4ccccc34)C2C(C)(C)C)c1C (stereo not drawn) | 150* | -24 | u | 51
COc1ccccc1Oc1ccc2c(c1)C(=O)N(c1ccc(C)cc1)C2=O | -104 | x | x | x
COc1ccc(-c2cnc3c(c2)C(=O)N([C@H](C)CO)C[C@H](C)[C@H](CN(C)S(=O)(=O)c2cccs2)O3)cc1 | -50 | x | x | x
CNC[C@@H](CC1CCCCC1)NC[C@H](CC(C)C)NCCc1cccc(C(F)(F)F)c1 | -88 | x | x | x
O=C(Nc1ccccc1N1CCOCC1)C1(c2ccc(Cl)cc2)CCC1 | -41 | x | x | x
COc1ccc(CN2CCn3ncc(C(=O)Nc4ccccc4)c3C2=O)cc1 | -129 | 88 | 39 | 53
O=C(C[C@H]1C[C@@H]2c3cc(NS(=O)(=O)c4ccc(F)cc4)ccc3O[C@@H]2[C@@H](CO)O1)N1CCc2ccccc2C1 | -50 | x | x | x
CCOc1ccc(C(C)=O)cc1CSC(=N)N | -40 | x | x | x
CCN1CCN(Cc2ccc(NC(=O)c3ccc(C)c(NC(=O)c4c[nH]c5cc(C(F)(F)F)ccc5c4=O)c3)cc2C(F)(F)F)CC1 | -78 | x | x | x
C#CCN(C[C@@H]1[C@@H](OC(=O)NCc2ccccc2F)[C@@H](OC(=O)NCc2ccccc2F)Cn2c(=O)ccc(=O)n21)S(=O)(=O)c1ccc(C)cc1 | -60 | x | x | x
COc1ccc(S(=O)(=O)N(C)C[C@H]2Oc3ccc(NC(=O)CCN4CCOCC4)cc3C(=O)N([C@@H](C)CO)C[C@@H]2C)cc1 | -49 | x | x | x
COc1ccc(OC)c(C(=O)/C=C/c2ccccc2C(F)(F)F)c1 | -46 | x | x | x
SMILES | PGC1a Ac signal | Hep G6PC suppr | Hep PCK1 suppr | Hep PGC-1a down
O=C(CN1CCC(Cn2cnc3ccccc32)CC1)NCc1ccco1 | x | 1 | -2.4 | 14
C=CCNC(=S)N1CCN(CCN=CC2=C(O)CC(c3ccco3)CC2=O)CC1 (stereo not drawn) | -40 | x | x | x
Cc1nc2[nH]c(=O)c3c(n2n1)NC1=C(C(=O)CC(C)(C)C1)C3c1ccccc1 (stereo not drawn) | -84 | x | x | x
COc1ccc(/C=N/Nc2nc3ccccc3[nH]2)c(OC)c1OC | -50 | x | x | x
C[C@H](CO)N1C[C@H](C)[C@H](CN(C)Cc2ccncc2)OCc2cn(nn2)CCCC1=O | -59 | x | x | x
CC(C)NC(=O)N(C)C[C@H]1OCc2cnnn2CCCC(=O)N([C@@H](C)CO)C[C@H]1C | -42 | x | x | x
C=CC(=O)Nc1cccc(Oc2ccnc(Nc3ccc(N4CCN(C)CC4)cc3)n2)c1 | -40 | x | x | x
CC(=O)c1cccc(-n2nnnc2SCC(=O)NNC(=O)C(C)C)c1 | -85 | x | x | x
CCCN(CCC)CCNC(=O)c1cc2c(=O)n(CC)c3ccccc3c2s1 | -43 | x | x | x
O=C1c2ccccc2C(=O)c2c1oc(C(F)(F)F)c2C(=O)c1ccccc1 | -45 | x | x | x
C[C@H](CO)N1C[C@H](C)[C@@H](CN(C)C(=O)C2CCCCC2)Oc2cc(C#Cc3ccncc3)ccc2S1(=O)=O | -4 | x | x | x
O=C(Nc1nc2c(s1)CN(Cc1ccccc1)CC2)c1c(F)cccc1F | -41 | x | x | x
CCOC(=O)/C(=C\c1cccnc1)C(=O)c1cc(C(C)=O)c(Nc2ccccc2)s1 | -84 | x | x | x
CN1C(=O)c2ccccc2C(C(=O)O)C1c1cccc([N+](=O)[O-])c1 (stereo not drawn) | -44 | x | x | x
CCc1nc(N)nc(N)c1-c1ccc(Cl)cc1 | -48 | x | x | x
CC(C)C#Cc1ccc2c(c1)O[C@@H](CN(C)Cc1ccccc1)[C@@H](C)CN([C@@H](C)CO)S2(=O)=O | -99 | x | x | x
COc1ccc(CCNC(=O)C2CCN(C(=O)c3ccc(F)cc3)CC2)cc1OC | -46 | x | x | x
O=C(CC(CC(=O)c1ccc(Br)cc1)c1cccnc1)c1ccc(Br)cc1 | -50 | x | x | x
CC1CC(NS(=O)(=O)c2cccs2)CC(C)(C)C1 (stereo not drawn) | 265* | 99 | 69 | 157
CCOC(=O)Cn1cnc2scc(-c3ccccc3)c2c1=O | -43 | x | x | x
CC(=O)c1cccc(NC(=O)Nc2cccnc2)c1 | -50 | x | x | x
Cc1ccccc1NC1=C/C(=N\S(=O)(=O)c2cccs2)c2ccccc2C1=O | -88 | x | x | x
C=C[C@H]1CN2CCC1C[C@H]2[C@H](O)c1ccnc2ccc(OC)cc12 (stereo partly drawn) | -48 | x | x | x
c1ccc(CNc2ncnc3nc[nH]c23)cc1 | -45 | x | x | x
CC(=O)Nc1ccc2c(CSc3nncs3)cc(=O)oc2c1 | -47 | x | x | x
SMILES | PGC1a Ac signal | Hep G6PC suppr | Hep PCK1 suppr | Hep PGC-1a down
CC(C)CC#Cc1ccc([C@H]2[C@H](CO)N3C(=O)CN(C(=O)Nc4cc(F)ccc4F)C[C@@H]23)cc1 | -57 | x | x | x
CC(=O)Nc1cc(OC(C)=O)c2nonc2c1OC(C)=O | -44 | x | x | x
CCOC(=O)C1=C[C@@H](C(C)C)N(S(=O)(=O)c2ccc(C)cc2)[C@H]1c1ccc(C(F)(F)F)cc1 | 131* | -32 | 22 | 58
C#CCN(C[C@@H]1[C@@H](OC(=O)Nc2cccs2)[C@@H](OC(=O)Nc2cccs2)Cn2c(=O)ccc(=O)n21)S(=O)(=O)c1ccc(C)cc1 | -43 | x | x | x
COC(=O)C1=CN(Cc2ccc(OC)c(OC)c2)C=C(C(=O)OC)C1c1cccc(O)c1 | -74 | x | x | x
Cc1cc(C)n(CCc2nc3c4ccccc4n(CC#N)c(=O)n3n2)n1 | -41 | x | x | x
COC(=O)C[C@H]1c2cc(C(F)(F)F)ccc2S(=O)(=O)N1Cc1ccc(OC)cc1 | 106* | 29 | 70 | 68
CC(=O)N1N=C(c2ccco2)CC1c1ccco1 (stereo not drawn) | -49 | x | x | x
COc1ccc(C#Cc2ccc([C@@H]3[C@H](CO)N4CCCCN(C(=O)Nc5ccccc5)C[C@@H]34)cc2)cc1 | 78* | x | x | x
COc1ccc(C2NC(=S)NC3=C2CCCC3=C2SCCS2)cc1 (stereo not drawn) | -45 | x | x | x
C[C@@H]1CN([C@@H](C)CO)C(=O)c2c(c3ccccc3n2C)-c2ccccc2CO[C@@H]1CN(C)C(=O)Nc1cccc(C(F)(F)F)c1 | 79* | 103[23.5 µM] | 45[23.5 µM] | 58
CC(C)(C)C1CCC(CN2C(Nc3ccccc3)=NC[C@@H]2Cc2ccccc2)CC1 (stereo partly drawn) | -88 | x | x | x
Cc1c(Nc2cc(Cl)c3nonc3c2[N+](=O)[O-])c(=O)n(-c2ccccc2)n1C | -40 | x | x | x
CCOC(=O)/C(C#N)=N/Nc1ccc(S(=O)(=O)Nc2cc(OC)nc(OC)n2)cc1 | -52 | x | x | x
C[C@H]1CCCCO[C@H](CN(C)Cc2ccncc2)[C@@H](C)CN([C@@H](C)CO)C(=O)c2cc(NS(=O)(=O)c3ccccc3)ccc2O1 | -73 | x | x | x
Cc1cc(C)nc(NC(=O)c2c(-c3ccccc3Cl)noc2C)n1 | 77* | x | x | x
